Assay [1] is filed under the species Homo sapiens. The assay is described as follows: Selectivity ratio of IC50 for recombinant […] (unknown origin) to IC50 for recombinant His6-tagged PRMT1 (unknown origin).
For assay [2], the species on record is Homo sapiens. The assay is described as follows: Selectivity ratio of IC50 for recombinant His6-tagged PRMT5 (unknown origin) to IC50 for recombinant His6-tagged PRMT1 (unknown origin).
For assay [3], the species on record is Homo sapiens. Description: Selectivity ratio of IC50 for recombinant His6-tagged PRMT8 (unknown origin) to IC50 for recombinant His6-tagged PRMT1 (unknown origin).
Assay [4] has as its target T1, Protein arginine N-methyltransferase 1 (Homo sapiens, UniProt Q99873). Description: Displacement of [3H]-SAM from recombinant His6-tagged PRMT1 (unknown origin) expressed in Escherichia coli BL21(DE3) incubated for 5 mins prior to H4(1 to 20)-BTN peptide addition measured after 8 mins by scintillation proximity assay. Summed up: (§1)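 Serial compound dilutions were tested in the same SPA format (His-tagged enzyme purified from E. coli BL21(DE3), 5 min preincubation, H4(1–20)-biotin substrate, 8 min reaction, ~25 °C, HEPES pH 8.0 buffer). [3H]SAM and peptide were set near their predetermined Km values for each enzyme. Remaining activity was fitted to a Hill-modified IC50 equation, giving IC50 and Hill coefficient.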
On the technique in general: Loss of bound radioactivity is the signal in a displacement assay; it reports binding, not function.
Target sequence in this assay (Q99873 whole entry): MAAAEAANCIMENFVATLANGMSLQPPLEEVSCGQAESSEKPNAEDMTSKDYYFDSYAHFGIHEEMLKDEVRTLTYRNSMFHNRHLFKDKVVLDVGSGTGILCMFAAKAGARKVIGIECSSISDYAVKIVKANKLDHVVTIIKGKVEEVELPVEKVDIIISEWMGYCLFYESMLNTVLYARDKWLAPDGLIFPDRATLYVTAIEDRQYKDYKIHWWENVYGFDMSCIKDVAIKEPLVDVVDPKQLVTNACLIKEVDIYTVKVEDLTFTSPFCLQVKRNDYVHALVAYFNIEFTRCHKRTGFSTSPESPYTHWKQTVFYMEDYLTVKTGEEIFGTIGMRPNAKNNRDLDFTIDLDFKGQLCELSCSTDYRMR

Assay [5] addresses Protein arginine N-methyltransferase 5 (Homo sapiens, UniProt O14744). Description: Displacement of [3H]-SAM from recombinant His6-tagged PRMT5 (unknown origin) expressed in Escherichia coli BL21(DE3) incubated for 5 mins prior to H4(1 to 20)-BTN peptide addition measured after 8 mins by scintillation proximity assay. Summed up: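 Recombinant His6-PRMT5 was purified on Ni-NTA after IPTG induction in E. coli BL21(DE3). [3H]SAM and H4(1–20)BTN were set near their predetermined Km. Serially diluted compound was preincubated 5 min before peptide addition, reacted 8 min, isopropanol-quenched, and read with streptavidin SPA beads. IC50 and nH came from a Hill fit.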

Assay [6] addresses T2, Histone-arginine methyltransferase CARM1 (Homo sapiens, UniProt Q86X55).
T2 sequence (Q86X55 whole entry): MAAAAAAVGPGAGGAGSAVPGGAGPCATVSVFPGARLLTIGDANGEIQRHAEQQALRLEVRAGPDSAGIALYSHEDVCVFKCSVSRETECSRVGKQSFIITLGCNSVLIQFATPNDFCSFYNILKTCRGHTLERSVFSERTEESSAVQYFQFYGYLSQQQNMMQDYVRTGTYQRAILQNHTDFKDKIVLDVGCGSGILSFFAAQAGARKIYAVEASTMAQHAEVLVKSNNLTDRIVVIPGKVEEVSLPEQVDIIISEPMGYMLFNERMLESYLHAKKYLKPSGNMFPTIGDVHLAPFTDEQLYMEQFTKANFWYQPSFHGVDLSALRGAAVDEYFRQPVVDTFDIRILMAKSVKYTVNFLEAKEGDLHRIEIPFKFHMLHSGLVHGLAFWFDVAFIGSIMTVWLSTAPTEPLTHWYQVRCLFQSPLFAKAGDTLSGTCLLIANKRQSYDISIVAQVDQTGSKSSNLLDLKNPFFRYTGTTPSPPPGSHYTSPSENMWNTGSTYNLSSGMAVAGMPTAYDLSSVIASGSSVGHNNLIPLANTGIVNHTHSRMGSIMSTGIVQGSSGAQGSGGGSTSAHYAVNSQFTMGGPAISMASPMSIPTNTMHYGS
The assay is described as follows: Displacement of [3H]-SAM from recombinant GST-tagged CARM1 (unknown origin) expressed in Escherichia coli BL21(DE3) incubated for 5 mins prior to H3.3 protein addition measured after 8 mins by P81 filter paper binding assay.

Assay [7] addresses T1, Protein arginine N-methyltransferase 1. Description: Displacement of [3H]-SAM from recombinant His6-tagged PRMT1 (unknown origin) expressed in Escherichia coli BL21(DE3) at 10 uM incubated for 5 mins prior to H4(1 to 20)-BTN peptide addition measured after 8 mins by scintillation proximity assay. Summed up:
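His6-PRMT1 (0.02 µM) was purified from E. coli BL21(DE3) on Ni-NTA. It was preincubated 5 min with compound (10, 30 or 90 µM) and [3H]SAM (0.5 µM) in 50 mM HEPES pH 8.0, 1 mM EDTA, 50 mM NaCl, 0.5 mM DTT at ~25 °C. Biotinylated H4(1–20) peptide (1 µM) was added and the reaction run 8 min. It was quenched with isopropanol and read with streptavidin SPA beads. % inhibition was taken against water (full activity) and no-peptide blanks.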
Target sequence in this assay (Q99873 whole entry, looked up): as the sequence (Q99873 whole entry) above

In assay [8] the target is Protein arginine N-methyltransferase 8 (Homo sapiens, UniProt Q9NR22). Description: Displacement of [3H]-SAM from recombinant His6-tagged PRMT8 (unknown origin) expressed in Escherichia coli BL21(DE3) incubated for 5 mins prior to H4(1 to 20)-BTN peptide addition measured after 8 mins by scintillation proximity assay. Summed up: as §1
Chain of Protein arginine N-methyltransferase 8 (Q9NR22 whole entry): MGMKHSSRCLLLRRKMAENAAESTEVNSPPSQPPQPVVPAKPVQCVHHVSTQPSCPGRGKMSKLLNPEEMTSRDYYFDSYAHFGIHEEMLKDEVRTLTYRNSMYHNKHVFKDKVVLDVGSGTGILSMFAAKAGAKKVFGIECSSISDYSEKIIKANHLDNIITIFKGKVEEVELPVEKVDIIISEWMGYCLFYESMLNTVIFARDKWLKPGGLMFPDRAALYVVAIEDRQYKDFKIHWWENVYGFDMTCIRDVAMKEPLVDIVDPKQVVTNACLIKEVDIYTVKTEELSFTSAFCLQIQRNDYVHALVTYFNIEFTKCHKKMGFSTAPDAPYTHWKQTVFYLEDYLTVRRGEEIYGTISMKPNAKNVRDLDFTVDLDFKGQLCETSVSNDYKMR

Chain of Protein arginine N-methyltransferase 5 (O14744 whole entry): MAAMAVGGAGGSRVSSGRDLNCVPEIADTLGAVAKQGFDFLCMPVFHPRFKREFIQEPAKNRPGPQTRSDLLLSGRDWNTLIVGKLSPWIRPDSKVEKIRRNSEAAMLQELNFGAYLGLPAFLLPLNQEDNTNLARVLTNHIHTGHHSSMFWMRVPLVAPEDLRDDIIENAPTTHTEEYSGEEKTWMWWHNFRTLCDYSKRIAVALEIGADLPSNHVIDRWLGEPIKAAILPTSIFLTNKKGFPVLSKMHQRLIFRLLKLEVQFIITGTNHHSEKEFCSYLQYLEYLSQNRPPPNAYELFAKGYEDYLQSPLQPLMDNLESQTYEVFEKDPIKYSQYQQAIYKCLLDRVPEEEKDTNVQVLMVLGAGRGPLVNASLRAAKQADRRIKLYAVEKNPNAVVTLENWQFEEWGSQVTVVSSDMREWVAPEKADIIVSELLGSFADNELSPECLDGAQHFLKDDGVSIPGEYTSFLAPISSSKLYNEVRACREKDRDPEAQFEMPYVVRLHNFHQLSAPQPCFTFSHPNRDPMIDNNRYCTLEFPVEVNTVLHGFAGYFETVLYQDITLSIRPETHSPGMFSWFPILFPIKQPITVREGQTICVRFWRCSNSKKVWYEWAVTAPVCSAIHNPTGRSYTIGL

As to `C(/C=C/c1sc2c3ccccc3ccc2[n+]1CCCc1ccccc1)=C1/Sc2c(ccc3ccccc23)N1CCCc1ccccc1`, the Ratio IC50 in the assay listed under Homo sapiens [1] is 2; in the assay filed under Homo sapiens [2] it was 2; in the assay filed under Homo sapiens [3], more than 9. Also, the IC50 in assay [4] came out at 3.05 µM; in assay [5] it was 7.04 µM; in assay [6] it was 5.8 µM; in assay [8], 28.4 µM. Further, the inhibition in assay [7] came to 100%.

The term IC50 denotes the midpoint of a concentration-inhibition curve. The term inhibition denotes the share of the control response that was lost under treatment.
